# Only some compounds are listed: those with a hit (about 4.6% of all), similar ones and a draw of the others.
# OX1R antag-1: antagonists of human orexin 1 receptor; O43613; CHO/OX1R cells, Fluo-8 calcium fluorescence, orexin A; inhibition, % at 5 µM; 330,000 tested, 0.43% active; AID 434989;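 active = inhibition above its plate's threshold, mean inhibition of all tested compounds on the plate plus 3 SD, cut at about 37% in these data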;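 note: 0% = orexin A challenge wells and 100% = SB-334867-A antagonist wells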
# TAAR1 ag: human TAAR1 agonism; Q96RJ0; CHO RD-HGA16 TAAR1, Fluo-8 calcium fluorescence; vehicle wells 0%, saturating PEA agonist 100%; activation, % at 3 µM; 360,000 tested, 0.99% active; AID 624467;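 active = activation above the mean activation of all test compounds in the run plus 3 SD, cut at about 38% in these data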
# Target sequence (Q96RJ0 whole entry, looked up): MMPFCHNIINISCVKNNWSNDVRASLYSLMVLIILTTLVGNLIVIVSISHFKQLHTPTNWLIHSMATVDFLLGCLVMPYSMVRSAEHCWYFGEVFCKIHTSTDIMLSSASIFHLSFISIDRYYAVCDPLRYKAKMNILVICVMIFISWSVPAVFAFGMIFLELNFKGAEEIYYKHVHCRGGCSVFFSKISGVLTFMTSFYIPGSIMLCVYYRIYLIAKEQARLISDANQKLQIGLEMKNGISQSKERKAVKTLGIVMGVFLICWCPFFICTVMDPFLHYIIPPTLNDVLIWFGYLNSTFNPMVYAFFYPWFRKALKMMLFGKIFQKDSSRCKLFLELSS
#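 Test system: RD-HGA16 (CHO) cells co-expressing Gα16 and hTAAR1; dosing: one-point dosing at 3 µM (nominal); timing: 17-24 h seeding, 75 min 37 °C dye, 30 min RT; signal: kinetic Fluo-8 calcium fluorescence; read-out basis: % activation relative to PEA EC100 response; controls: DMSO and PEA EC100; replicates: n 1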
# GPR7 antagonist: blocks human GPR7 receptor signaling; AID 1861; P48145; inhibition, % at 4.4 µM; 290,000 tested, 1.1% active; GPR7-expressing cells, fluorescence antagonist assay; in the data active = inhibition above about 16%, passing the limit was not always enough;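 note: cells stimulated with the agonist NPW; 0% = agonist with vehicle and 100% = vehicle without agonist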
# OX1R antag-2: blocks the human orexin 1 receptor. OX1R-expressing cells, FRET antagonist read-out. O43613. AID 485270. 330,000 tested, 1.8% active. inhibition, % at 6.6 µM; in the data active = inhibition mostly above about 38%, no sharp cut-off; inactive = mostly below about 40%;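 note: 0% = agonist challenge alone and 100% = reference antagonist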
# CHO parental Ca: counter-screen for OX1R antagonists: effect in parental CHO cells. parental CHO-K1, ATP-induced calcium, Fluo-8 fluorescence. inhibition, % at 5.6 µM. 330,000 tested, 0.63% active;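 active = inhibition above that plate's mean sample inhibition plus 3 SD, cut at about 26% in these data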;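 note: 0% = ATP-challenged DMSO wells and 100% = DMSO wells without ATP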
#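 test system = CHO parental line | reagent = ATP stimulus | measured by = intracellular calcium via Fluo-8 no-wash fluorescent dye | control set = ATP and no-ATP DMSO wells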
# TAAR1 antagonist: human TAAR1 antagonism; Q96RJ0; CHO RD-HGA16 TAAR1, Fluo-8 calcium fluorescence, antagonist; inhibition, % at 3 µM; 360,000 tested, 1.5% active; AID 624466;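 active = inhibition above a per-plate cutoff, the mean inhibition of test compounds on that plate plus 3 SD, cut at about 49% in these data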;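 note: 0% = DMSO plus EC80 beta-PEA response and 100% = DMSO alone without agonist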
#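 Material: CHO RD-HGA16 cells bearing hTAAR1; compound dosing: one-point dosing, 3 µM nominal final; schedule: dye loading 75 min at 37 °C, then 30 min room temperature; measured by: calcium fluorescence with Fluo-8; control set: vehicle and agonist controls; replication: n of 1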
# The depositor's hits bear a star; . = no result given; ! = a repeat was not active.
SMILES,OX1R antag-1,TAAR1 ag,GPR7 antagonist,OX1R antag-2,CHO parental Ca,TAAR1 antagonist
Cc1cc(C(=O)OCC(=O)NCc2cccs2)ccc1[N+](=O)[O-],1,1,.,16,-13,4
c1ccc(-c2nnc(-c3ccccc3)nn2)cc1,-2,0,-20,1,-3,-7
Cc1ccc(-c2cc(NC=O)c3ncc(-c4cnn(C)c4)n3c2)cc1,.,2,.,.,.,4
CCC(NC(=O)Nc1nnc(C(F)(F)F)s1)(C(F)(F)F)C(F)(F)F,65*,15,29*,60*,81*,-5
CC(C)CCN(C)[C@H]1C[C@H]2c3[nH]c4ccccc4c3CCN2C[C@H]1[C@H](C)O,.,11,.,.,.,-18
CN(Cc1ccccc1)C(=O)c1ccc(Nc2nc(C(N)Cc3ccccc3)cs2)nc1 (stereo unspecified),.,45*,.,.,.,45
Cc1ccccc1NC(=O)CNC(=O)c1ccc(C(F)(F)F)cc1,-8,-2,-4,20,-10,5
CCCc1c(C(=O)N/N=C/c2ccc(C)s2)nnn1-c1nonc1N,-7,3,9,-5,0,6
O=C(NCc1cccs1)c1cc(-c2cccs2)on1,-10,18,1,21,-8,25
COc1ccc(N(CC(=O)NCCC2=CCCCC2)S(=O)(=O)c2ccccc2)c(OC)c1,-31,-2,17,62*,-37,6
COCCN(Cc1ccc(C)cc1)C(=O)[C@H]1O[C@@H](n2cnc(C(N)=O)n2)[C@H](O)[C@@H]1O,.,4,.,.,.,-28
O=C(Nc1ccc(Nc2ccccc2)cc1)c1ccc(Br)cc1,-7,5,-15,13,6,3
O=[N+]([O-])c1cccc(COc2ccc(CO)cc2)c1,.,0,.,.,.,0
CCCC(=O)Nc1ccc(-c2csc(N/N=C\c3ccncc3)n2)cc1,-15,15,5,3,-13,60*
CCOc1c(Cl)cc(C(=O)Nc2ccccc2C(=O)O)cc1Cl,-6,18,12,63*,-3,13
CN(c1ccc(OCC(=O)OCC(=O)Nc2ccc([N+](=O)[O-])cc2)cc1)S(=O)(=O)c1cccs1,.,41*,.,.,.,60*
CN1C(=O)/C(=C/c2cccc(Cl)c2)Sc2ccc(C(=O)NCc3cccnc3)cc21,-14,10,-1,42,-3,51*
COc1ccc2c(Cl)c(C(=O)N/N=C/c3ccc4c(c3)OCO4)sc2c1,-4,2,10,16,-21,10
CCCCc1c(-c2ccccc2OC)ncn1Cc1ccccc1,.,4,.,.,.,18
COc1cc(Cn2c3ccc(NC(=O)NCCc4ccccc4)cc3c(=O)n2C)ccc1F,.,28,.,.,.,0
O=C(NCc1ccccc1)C1CCCN1S(=O)(=O)c1ccc(Cl)cc1 (stereo unspecified),-20,6,-14,7,-27,-23
CCCC(=O)N1CCC1(C)C(=O)NS(=O)(=O)c1ccc(C(C)(C)C)cc1 (stereo unspecified),.,3,.,.,.,-22
Cc1ccc(C(C)C)c(OCCn2c(=O)oc3ccccc32)c1,-1,13,-8,23,6,72*
COc1cccc(C=C(C(C)=O)C(=O)c2ccccc2)c1,.,-1,.,.,.,-8
O=C1C=C(OCCF)CC(c2ccccc2C(F)(F)F)O1 (stereo unspecified),.,1,.,.,.,-11
SMILES,OX1R antag-1,TAAR1 ag,GPR7 antagonist,OX1R antag-2,CHO parental Ca,TAAR1 antagonist
CC(C)(C)n1nc(C2CC2)c(Br)c1NC(=O)c1ccc(Cl)cc1,.,-1,.,.,.,-10
COCCNC(=O)C1(C)CCCN(C(=O)c2cccc(C(F)(F)F)c2)C1 (stereo unspecified),.,2,.,.,.,-6
CCCc1nc2ccccc2c(C(=O)OCC(=O)Nc2cccc(S(=O)(=O)N3CCOCC3)c2)c1CC,-5,3,-15,19,6,52*
O=C(CSc1ccc2ccccc2c1)NCCc1ccc(O)c(O)c1,-3,4,13,21,-12,6
CN(C)S(=O)(=O)c1cccc(COC(=O)Cc2c(F)cccc2Cl)c1,-14,2,0,32,45*,20
Cc1ccc(Cc2c(-c3ccc(C#N)cc3)nc3c4ccccc4ccn23)cc1,.,-1,.,.,.,-14
O=C1NC[C@H](CCCCN2C[C@H](Cc3ccccc3)N(Cc3ccccc3)C(=O)C2=O)N(CCC2CCCCC2)C1=O,.,1,.,.,.,-2
CCCCCCCCCC[n+]1cccc2c3ccccc3ccc21,.,11,70*,.,.,3
COc1ccc(C(=O)/C=C/C(=O)N(CC(=O)NC2CCCCC2)Cc2ccccc2)c(O)c1,.,41*,-10,.,.,66*
CCOc1ccccc1N1CCN(c2nc(N)c(C#N)c(CC#N)c2C#N)CC1,5,19,-13,12,7,50*
COC(=O)c1cc2c(ccn2-c2ccc(F)cc2)n1CC(C)C,-52,44*,15,27,-34,-17
CC(c1nc2ccccc2c(=O)[nH]1)N1CCN(S(=O)(=O)c2ccc(F)c(Cl)c2)CC1 (stereo unspecified),.,5,.,.,.,37
Nc1nc2n(n1)C(c1ccccc1)CC(c1ccc(F)cc1)N2 (stereo unspecified),-9,3,-8,7,-5,-4
CC(=O)Nc1cccc(NC(=O)Cc2nc(-c3ccccc3)sc2-c2ccc(C)cc2)c1,13,-1,16,68*,-2,3
COc1cc(F)ccc1-c1cc(C(=O)Nc2ccc(NC(C)=O)cc2)[nH]n1,.,6,.,.,.,26
CCOC(=O)c1cc(C)sc1NC(=O)CN1CCN(C(=O)c2ccco2)CC1,53*,42*,-22,7,87*,35
COc1ccccc1CN(Cc1cc2cc(C)ccc2[nH]c1=O)Cc1nnnn1Cc1ccco1,4,15,-6,72*,-21,31
CC(C)COP(=O)(OCC(C)C)C(Nc1ccccc1)c1ccc(F)cc1 (stereo unspecified),-22,3,18*,17,-51,32
O=C(c1sc2cc([N+](=O)[O-])ccc2c1Cl)N1CCOCC1,-13,5,9,75*,-9,-10
CCOC(=O)c1cc(-c2ccncc2)nc2c1c(C)nn2C,-33,2,-2,16,-15,-30
CCOC(=O)C1CCN(C(c2cccnc2)c2c(NC(=O)c3ccco3)sc(C)c2C)CC1 (stereo unspecified),-35,23,27*,8,-8,26
O=C1c2cccc3cccc(c23)C(=O)N1CCCn1ccnc1,6,3,.,55*,-3,-8
